Results on eleven compounds are retold here after ChEMBL document CHEMBL4257458, “Antiproliferative activities of alkaloid-like compounds” (Medchemcomm, 2017).

pIC50: −log10 of the molar value. Calls of active or inactive are those of the source. The rule behind the calls is not given here.

Series [1] deals with SK-MEL-5. The series can be described thus: Growth inhibition of human SK-MEL-5 cells after 48 hrs by SRB assay. The format is functional, cell-based. Particulars: SK-MEL-5, 48 h. In general terms: In SRB staining, fixed cells bind dye roughly in proportion to their protein.
Series [2] has as its system MOLT-4. Description: Growth inhibition of human MOLT4 cells after 48 hrs by SRB assay. The format is functional, cell-based. Conditions: MOLT-4, 48 h.
The test system of series [3] is DU-145. Description: Growth inhibition of human DU145 cells after 48 hrs by SRB assay. The format is functional, cell-based. Particulars: DU-145, 48 h.
Series [4] has as its system EKVX. Description: Growth inhibition of human EKVX cells after 48 hrs by SRB assay. The format is functional, cell-based.
Series [5] has as its system T47D. Description: Growth inhibition of human T47D cells after 48 hrs by SRB assay. The format is functional, cell-based.
Series [6] concerns OVCAR-3. Description: Growth inhibition of human OVCAR3 cells after 48 hrs by SRB assay. The format is functional, cell-based. Conditions: OVCAR-3, 48 h.
Series [7] relates to HL-60(TB). Description: Growth inhibition of human HL-60(TB) cells after 48 hrs by SRB assay. The format is functional, cell-based. Particulars: HL-60, 48 h.
In series [8] the test system is RXF 393. The series can be described thus: Growth inhibition of human RXF393 cells after 48 hrs by SRB assay. The format is functional, cell-based. Particulars: RXF 393, 48 h.
Series [9] relates to SK-MEL-28. Description: Growth inhibition of human SK-MEL-28 cells after 48 hrs by SRB assay. The format is functional, cell-based. Conditions: SK-MEL-28, 48 h.
Series [10] has as its system CAKI-1. The series can be described thus: Growth inhibition of human Caki1 cells after 48 hrs by SRB assay. The format is functional, cell-based. Particulars: CAKI-1, 48 h.
The subject of series [11] is MCF7. Description: Growth inhibition of human MCF7 cells after 48 hrs by SRB assay. The format is functional, cell-based. Particulars: MCF7, 48 h.
In series [12] the test system is CCRF-CEM. The series can be described thus: Growth inhibition of human CCRF-CEM cells after 48 hrs by SRB assay. The format is functional, cell-based.
For series [13], the system named is RPMI-8226. Description: Growth inhibition of human RPMI8226 cells after 48 hrs by SRB assay. The format is functional, cell-based. Particulars: RPMI-8226, 48 h.
Series [14] concerns MDA-MB-435. Description: Growth inhibition of human MDA-MB-435 cells after 48 hrs by SRB assay. Conditions: MDA-MB-435, 48 h. The format is functional, cell-based.
The test system of series [15] is MDA-MB-231. Description: Growth inhibition of human MDA-MB-231 cells after 48 hrs by SRB assay. Conditions: MDA-MB-231, 48 h. The format is functional, cell-based.
Series [16] concerns NCI-H522. The series can be described thus: Growth inhibition of human NCI-H522 cells after 48 hrs by SRB assay. The format is functional, cell-based. Particulars: NCI-H522, 48 h.
Series [17] relates to HT-29. The series can be described thus: Growth inhibition of human HT-29 cells after 48 hrs by SRB assay. The format is functional, cell-based. Particulars: HT-29, 48 h.
In series [18] the test system is Hs-578T. Description: Growth inhibition of human Hs 578T cells after 48 hrs by SRB assay. The format is functional, cell-based.
Series [19] concerns PC-3. The series can be described thus: Growth inhibition of human PC3 cells after 48 hrs by SRB assay. The format is functional, cell-based. Particulars: PC-3, 48 h.
The test system of series [20] is MDA-MB-231. Description: Antiproliferative activity against human MDA-MB-231 cells assessed as cell viability at 75 uM after 48 hrs by MTS assay relative to control. Conditions: MDA-MB-231, 48 h, read-out: Activity. The format is functional. Background: Tetrazolium dyes change colour on reduction, which living cells bring about.
Series [21] deals with COLO 205. Description: Growth inhibition of human COLO205 cells after 48 hrs by SRB assay. Particulars: COLO 205, 48 h. The format is functional, cell-based.
The subject of series [22] is Vero. Description: Antiproliferative activity against African green monkey Vero cells harboring GFP at 50 ug/ml after 4 days by fluorescence assay relative to control. The format is cell-based. Particulars: chlorocebus sabaeus, 96 h. An outline of the steps: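 GFP-expressing VERO (ATCC CCL-81 stably transfected with pEGFP-N1) in MEM with 10% heat-inactivated FBS, pyruvate, NaHCO3 (geneticin omitted during assay); 3.3 × 10^4 cells per mL; compound added, 4 days at 37 °C, 5% CO2; quadruplicate; fluorescence ex 485/em 535 nm, day-0 signal subtracted; % cytotoxicity = [1 − (FU treated/FU 0.5% DMSO)] × 100; ellipticine positive control.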

Series [23] has as its system SF-539. The series can be described thus: Growth inhibition of human SF539 cells after 48 hrs by SRB assay. Conditions: SF-539, 48 h. The format is functional, cell-based.
Series [24] has as its system SW-620. The series can be described thus: Growth inhibition of human SW620 cells after 48 hrs by SRB assay. The format is functional, cell-based. Conditions: SW-620, 48 h.
Series [25] relates to MCF7. The series can be described thus: Antiproliferative activity against human MCF7 cells at 50 uM after 48 hrs by MTS assay. The format is functional, cell-based. An outline of the steps:
(§1)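 Cells in DMEM with 10% FBS and 1% penicillin/streptomycin, 37 °C, 5% CO2; 7 × 10^3 cells per well, serum removed after 24 h, then compound (1–50 μM; DMSO ≤0.1%) for 48 h. MTS reagent 4 h at 37 °C, OD 550 nm; blank-subtracted, normalised to DMSO control (100%). IC50 by nonlinear regression; triplicates.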

Series [26] deals with MDA-MB-231. The series can be described thus: Growth inhibition of human MDA-MB-231 cells after 48 hrs by MTS assay. The format is functional, cell-based. Particulars: MDA-MB-231, 48 h. In outline: as §1
Series [27] concerns MDA-MB-231. The series can be described thus: Induction of apoptosis in human MDA-MB-231 cells after 48 hrs by Annexin V-FITC/propidium iodide staining based flow cytometry. The format is functional, cell-based. In outline:
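MDA-MB-231 at 1 × 10^5 per well, treated 48 h, 24 h after serum removal, at 20–40 μM (DMSO 0.1% v/v control). Cells trypsinised, washed in cold PBS, stained with Annexin V-FITC and PI (50 μg mL−1) in binding buffer, 20 min dark at 0 °C; flow cytometry scoring viable, early/late apoptotic and necrotic fractions; 3 independent experiments.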
(In general: A flow cytometer gives signals particle by particle.)

In series [28] the test system is MDA-MB-231. Description: Cell cycle arrest in human MDA-MB-231 cells assessed as decrease in G0/G1 phase at 20 uM after 24 hrs by propidium iodide staining based flow cytometry relative to control. The format is functional. Also noted: scale not given: the % may be the effect or the level left. An outline of the steps: (§2)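 MDA-MB-231 seeded at 5 × 10^5 per well, serum-starved 24 h, then treated 24 h (DMSO 0.1% control). Fixed overnight in 80% ethanol at 0 °C, washed, resuspended in PBS with 0.1% Triton X-100 and 0.1 mg mL−1 RNase A, stained with PI (50 μg mL−1) 30 min dark at 37 °C; flow cytometry, 1 × 10^4 events per sample; mean ± SEM of ≥3 independent experiments.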

Series [29] deals with MDA-MB-231. The series can be described thus: Growth inhibition of human MDA-MB-231 cells assessed as cell viability at 50 uM after 48 hrs by MTS assay relative to control. The format is functional. Particulars: MDA-MB-231, 48 h, read-out: Activity. In outline:
as §1

Series [30] relates to MDA-MB-231. Description: Antiproliferative activity against human MDA-MB-231 cells assessed as cell viability at 20 uM after 48 hrs by MTS assay relative to control. The format is functional. Particulars: MDA-MB-231, 48 h, read-out: Activity. In outline:
as §1

Series [31] deals with MDA-MB-231. The series can be described thus: Cell cycle arrest in human MDA-MB-231 cells assessed as increase in G2/M phase at 20 uM after 24 hrs by propidium iodide staining based flow cytometry relative to control. The format is functional. In outline: as §2
Series [32] has as its system MDA-MB-231. The series can be described thus: Growth inhibition of human MDA-MB-231 cells at 50 uM after 48 hrs by MTS assay. The format is functional, cell-based. In outline: as §1

A word on the pIC50: it is the negative decadic logarithm of the IC50, by convention in mol/L. On to `COC(=O)/C=C1\C(=O)C=C2C3CC4CC(CCC4(C)N21)C3(C)NC(C)=O` (configuration not stated), for which the pIC50 in series [1] is 5.20; in series [2] it was 5.62; in series [3] it was 4.77; in [4], 4.91; in series [5], 4.64; in [6], 4.93. Besides, the pIC50 in [7] is 5.26; in series [8], 5.17; in series [9], 5.74; in series [10] it was 5.28; in [11] it was 5.15; in [12] it was 5.36. In addition, the pIC50 in series [13] was 5.39; in series [14], 5.23; in series [15], 4.41; in series [16] it was 5.70; in [17] it was 5.12; in series [18], 4.96. For the same compound, the pIC50 in series [19] was 4.80; in series [21], 5.11; in [23], 5.48; in series [24], 5.55. For the same compound, the viability at 75 µM in series [20] amounted to 80%. The Activity in [22] is 77%.
For `C[C@]1(NC(=O)CCl)C2CC[C@@]3(C)N=C(CCl)C1CC3C2` (relative stereo), in series [25], the result was inactive. This compound also gave a pIC50 in series [26] of 5.10. Also, the Activity entry in [27] was “Dose-dependent effect”; in series [28], 20%; in [31] it was 15%; in series [22] it was 84%. In addition, the viability at 50 µM in series [29] amounted to 24%. Also, the viability at 20 µM in [30] was 90%.
As to `CC(=O)N[C@@]1(C)C2CC[C@@]3(C)N=C(C)C1CC3C2` (relative stereo), the “growth inhibition (GI)” value in [32] was “inactive”.
For the compound `CC(=O)N[C@@]1(C)C2CC[C@]3(C)C(C2)CC1[C@H](C)N3C` (some centres not stated), the “growth inhibition (GI)” value in [32] was “inactive”.
Consider `CCC(=O)N[C@@]1(C)C2CC[C@@]3(C)N[C@@H](CC)C1CC3C2` (some centres not stated), for which the “growth inhibition (GI)” value in series [32] was “inactive”.
On to `COC(=O)C[C@H]1C(=O)C=C2C3CC4CC(CC[C@@]4(C)N21)[C@]3(C)NC(C)=O` (some centres not stated), for which the pIC50 in series [26] is less than 4.30. In series [32], the “growth inhibition (GI)” value was “inactive”.
For `CC(=O)N[C@@]1(C)C2CC[C@@]3(C)N[C@@H](CCl)C1CC3C2` (some centres not stated), the “growth inhibition (GI)” value in series [32] is “inactive”.
Take `CC(=O)N[C@@]1(C)C2CC[C@@]3(C)N[C@@H](C)C1CC3C2` (some centres not stated): the “growth inhibition (GI)” value in series [32] was “inactive”.
With `CCC(=O)N[C@@]1(C)C2CC[C@@]3(C)N=C(CC)C1CC3C2` (relative stereo), in [32], the “growth inhibition (GI)” value is “inactive”.
As to `CC(=O)N[C@@]1(C)C2CC[C@@]3(C)N=C(CCl)C1CC3C2` (relative stereo), in [32], the “growth inhibition (GI)” value was “inactive”.
On the same count and under the same terms, next, `CCC(=O)N[C@@]1(C)C2CC[C@]3(C)C(C2)CC1[C@H](CC)N3C` (some centres not stated): “inactive”.
